Assays:
[1] = cited from earlier work
[2] = system: A and F1*S variants of human AGP; conditions: cited from earlier work
A variant of human AGP = A variant of human AGP (Homo sapiens, UniProt P19652); experiment: ITC of drug binding to the separated A variant of AGP; conditions: 30°C
[3] = target: F1*S variant of human AGP (Homo sapiens, UniProt P02763); experiment: ITC of drug binding to the separated F1*S variant of AGP; conditions: 30°C
Procedure, shortened: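 F1*S variant resolved from re-purified commercial human AGP on copper(II) IMAC (20 mM HEPES pH 7.4 load; 0→100% 300 mM imidazole, 1 mL/min). Degassed protein (140 μM, 20 mM HEPES pH 7.4) titrated with 5→16 mM drug in dialysate, 240 s intervals, 360 rpm, 30°C. Drug-into-buffer dilution heat subtracted. Integrated peaks vs molar ratio fitted by Marquardt for n, Ka, ΔH.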

human AGP = experiment: Isothermal titration calorimetry; type: binding; conditions: ITC, 30°C, heterogeneous AGP preparation

CN(C)CCC=C1c2ccccc2CCc2ccccc21 [amitriptyline]
pKa of the N,N-dimethylpropan-1-amine side chain [1]: 9.2
difference in affinity between A and F1*S [2]: > 20 fold
thermodynamic binding signature (A variant of human AGP; A variant): dominant favorable entropy gain and a smaller, albeit favorable enthalpy gain
greater affinity for the A variant compared to the F1*S variant (A variant of human AGP; separated variants): 4 fold
thermodynamic binding signature ([3]; F1*S variant): comparable enthalpy and entropy gains
lower binding affinity of the F1*S variant (vs A variant) ([3]; separated variants): 4 fold

CN(C)CCCN1c2ccccc2Sc2ccc(Cl)cc21 [chlorpromazine]
affinity for both variants [2]: comparable
binding energetics, A versus F1*S variant (A variant of human AGP; separated variants): comparable for both variants

CC(C)N(CCC(C(N)=O)(c1ccccc1)c1ccccn1)C(C)C (stereo not drawn) [disopyramide]
affinity for the F1*S [2]: very low
variant selectivity of binding [2]: selectively bind to the A variant

CN(C)CC/C=C1\c2ccccc2CSc2ccccc21 [dothepin]
lower affinity for AGP compared to amitriptyline (human AGP): ~ 2.5 fold

CN1CCN2c3ccccc3Cc3ccccc3C2C1 (stereo not drawn) [miaserine]
lower affinity for AGP compared to amitriptyline (human AGP): ~ 6 fold
